Laboratory results published in ChEMBL document CHEMBL4706601, “The endocannabinoid system dual-target ligand N-cycloheptyl-1,2-dihydro-5-bromo-1-(4-fluorobenzyl)-6-methyl-2-oxo-pyridine-3-carboxamide improves disease severity in a mouse model of multiple sclerosis” (Eur J Med Chem, 2020).
Active and inactive are the calls of the source.

Assays:
[1] = molecular target: T1, Monoglyceride lipase (Homo sapiens, UniProt Q99685); assay: Inhibition of MAGL in human U937 cells using [glycerol-1,2,3-3H]2-OG as substrate preincubated for 15 mins followed by substrate addition and measured after 15 mins by liquid scintillation spectroscopy; type: cell-based, U-937
T1 sequence (Q99685 whole entry): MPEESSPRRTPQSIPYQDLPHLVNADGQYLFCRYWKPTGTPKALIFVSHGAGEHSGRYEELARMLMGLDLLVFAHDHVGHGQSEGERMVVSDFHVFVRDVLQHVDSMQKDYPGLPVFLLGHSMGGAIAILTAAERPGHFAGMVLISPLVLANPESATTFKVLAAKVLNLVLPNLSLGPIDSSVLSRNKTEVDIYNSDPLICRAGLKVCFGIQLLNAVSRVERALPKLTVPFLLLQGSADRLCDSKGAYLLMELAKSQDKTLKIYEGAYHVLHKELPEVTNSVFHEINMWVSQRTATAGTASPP
Summary of the method: (§1)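 Intact U937 cells, 10^6 per condition, pre-incubated with compound 15 min at 37 °C with shaking (screen at 10 μM; full curves for hits). Substrate: 1 μM AEA with 1 nM [3H]AEA (FAAH) or 10 μM 2-OG with 5 nM [3H]2-OG (MAGL), 15 min at 37 °C. Stopped with CHCl3:MeOH 1:1, aqueous tritium counted; mean ± SD, ≥3 experiments in triplicate.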

[2] = molecular target: T2, Fatty-acid amide hydrolase 1 (Homo sapiens, UniProt O00519); assay: Inhibition of FAAH in human U937 cells using [ethanolamine-1-3H]AEA as substrate preincubated for 15 mins followed by substrate addition and measured after 15 mins by liquid scintillation spectroscopy; type: cell-based, U-937; summary of the method: as §1
T2 sequence (O00519 whole entry): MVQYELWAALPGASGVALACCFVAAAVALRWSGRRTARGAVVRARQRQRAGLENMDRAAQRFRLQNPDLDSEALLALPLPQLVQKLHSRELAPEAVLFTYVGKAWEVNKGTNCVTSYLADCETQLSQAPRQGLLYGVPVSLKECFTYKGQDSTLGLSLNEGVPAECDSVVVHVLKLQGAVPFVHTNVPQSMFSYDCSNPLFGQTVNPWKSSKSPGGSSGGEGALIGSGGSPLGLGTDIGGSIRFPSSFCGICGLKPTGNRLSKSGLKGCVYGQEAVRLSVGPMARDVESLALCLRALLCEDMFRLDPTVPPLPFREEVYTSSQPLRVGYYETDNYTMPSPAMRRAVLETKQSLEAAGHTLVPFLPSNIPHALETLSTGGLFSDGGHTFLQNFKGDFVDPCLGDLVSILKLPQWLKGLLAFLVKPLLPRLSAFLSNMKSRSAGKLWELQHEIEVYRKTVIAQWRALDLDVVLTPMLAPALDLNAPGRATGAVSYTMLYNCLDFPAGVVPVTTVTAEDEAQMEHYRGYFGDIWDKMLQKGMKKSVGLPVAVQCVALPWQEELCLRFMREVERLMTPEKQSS

[3] = molecular target: T3, Cannabinoid receptor 2 (Homo sapiens, UniProt P34972); assay: Displacement of [3H]CP55940 from recombinant human CB2R expressed in CHO cell membranes incubated for 90 mins; set-up: species or system Membrane
[4] = molecular target: T4, Cannabinoid receptor 1 (Homo sapiens, UniProt P21554); assay: Displacement of [3H]CP55940 from recombinant human CB1R expressed in CHO cell membranes incubated for 90 mins; set-up: species or system Membrane
[5] = molecular target: T5, Lysophosphatidylserine lipase ABHD12 (Homo sapiens, UniProt Q8N2K0); assay: Inhibition of human ABHD12 expressed in HEK293 cells using 2-OG as substrate preincubated for 30 mins followed by substrate addition and measured after 5 mins by liquid scintillation spectroscopy; type: cell-based
T5 sequence (Q8N2K0 whole entry): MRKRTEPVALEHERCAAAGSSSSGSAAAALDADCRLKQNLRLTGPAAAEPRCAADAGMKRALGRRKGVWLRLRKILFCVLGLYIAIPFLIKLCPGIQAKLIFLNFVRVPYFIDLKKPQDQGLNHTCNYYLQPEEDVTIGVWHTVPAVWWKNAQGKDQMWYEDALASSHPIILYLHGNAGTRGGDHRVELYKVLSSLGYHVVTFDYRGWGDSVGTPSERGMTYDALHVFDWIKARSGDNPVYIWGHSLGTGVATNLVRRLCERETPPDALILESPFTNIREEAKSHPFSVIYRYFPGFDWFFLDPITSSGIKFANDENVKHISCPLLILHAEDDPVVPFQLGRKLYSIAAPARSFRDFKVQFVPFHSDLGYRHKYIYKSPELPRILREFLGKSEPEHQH
Summary of the method: (§2)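 Homogenates (40 µg) from HEK293 stably expressing hABHD6 or hABHD12 pre-incubated with compound 30 min at 37 °C in […], 0.1% BSA, pH 7.6; then 10 μM 2-OG for 5 min at 37 °C. Aqueous phase tritium counted after CHCl3:MeOH stop; no-enzyme blanks and non-transfected HEK293 hydrolysis subtracted. Controls WWL70 10 μM, THL 20 μM.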

[6] = molecular target: T6, Monoacylglycerol lipase ABHD6 (Homo sapiens, UniProt Q9BV23); assay: Inhibition of human ABHD6 expressed in HEK293 cells using 2-OG as substrate preincubated for 30 mins followed by substrate addition and measured after 5 mins by liquid scintillation spectroscopy; type: cell-based; summary of the method: as §2
T6 sequence (Q9BV23 whole entry): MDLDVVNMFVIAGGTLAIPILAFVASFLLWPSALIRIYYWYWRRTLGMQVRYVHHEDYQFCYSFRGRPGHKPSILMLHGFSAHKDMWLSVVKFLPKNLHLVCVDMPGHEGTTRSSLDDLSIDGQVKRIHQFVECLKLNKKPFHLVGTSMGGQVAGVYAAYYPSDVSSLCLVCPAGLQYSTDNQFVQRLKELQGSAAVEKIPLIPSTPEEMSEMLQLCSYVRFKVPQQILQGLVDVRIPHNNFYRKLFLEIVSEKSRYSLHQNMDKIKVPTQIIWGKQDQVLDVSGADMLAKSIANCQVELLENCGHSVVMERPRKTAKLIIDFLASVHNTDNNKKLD

[7] = molecular target: Cannabinoid receptor 1 (Rattus norvegicus) (UniProt P20272); assay: Agonist activity at CB1R in Sprague-Dawley rat hippocampal synaptosomes assessed as inhibition of 4-AP evoked glutamate release at 10 uM preincubated for 8 mins followed by 4-AP addition by HPLC analysis; type: subcellular; conditions: Hippocampus, filed as agonist
Summary of the method: (§3)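 Rat (male Sprague Dawley, 200-250 g) hippocampal synaptosomes from Percoll gradient, superfused at 37 °C (0.5 ml/min); 4-AP 600 μM for 2 min. Compounds and antagonists (SR141716A, SR144528, 1 μM) added 8 min before 4-AP and kept during it; basal effects tested by 2-min exposure alone. Endogenous glutamate by HPLC as pmol/mg protein; overflow = stimulated minus basal in control chambers; n = 3–9, triplicate.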

[8] = molecular target: Cannabinoid receptor 1 (Rattus norvegicus) (UniProt P20272); assay: Agonist activity at CB1R in Sprague-Dawley rat hippocampal synaptosomes assessed as inhibition of 4-AP evoked glutamate release at 10 uM preincubated for 8 mins followed by 4-AP addition in presence of 1 uM CB2R antagonist, SR144528 by HPLC analysis; type: subcellular; conditions: Hippocampus, filed as agonist; summary of the method: as §3
[9] = molecular target: Cannabinoid receptor 2 (Mus musculus) (UniProt P47936); assay: Agonist activity at CB2R in LPS induced mouse BV2 cells assessed as decrease in IL-1beta secretion at 10 uM preincubated for 30 mins followed by LPS stimulation for 4 hrs by ELISA; type: cell-based; conditions: BV-2, filed as agonist, time 270.0 min
Summary of the method: (§4)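 BV-2 murine microglia grown in high-glucose DMEM with 10% FBS. Treatments in FBS-free medium: test agonist 10 μM for 30 min, then LPS 5 μg/ml for 4 h; SR144528 10 μM given 15 min before agonist. DMSO ≤0.1% final. Medium spun 10 min at 1000×g; IL-1β, IL-6, IL-10 quantified by ELISA; three independent experiments in duplicate.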

[10] = molecular target: Cannabinoid receptor 2 (Mus musculus) (UniProt P47936); assay: Agonist activity at CB2R in LPS induced mouse BV2 cells assessed as decrease in IL6 secretion at 10 uM preincubated for 30 mins followed by LPS stimulation for 4 hrs by ELISA; type: cell-based; conditions: BV-2, filed as agonist, time 270.0 min; summary of the method: as §4
[11] = molecular target: Cannabinoid receptor 2 (Mus musculus) (UniProt P47936); assay: Agonist activity at CB2R in LPS induced mouse BV2 cells assessed as increase in IL-10 secretion at 10 uM preincubated for 30 mins followed by LPS stimulation for 4 hrs by ELISA; type: cell-based; conditions: BV-2, filed as agonist, time 270.0 min; summary of the method: as §4
[12] = molecular target: T3, Cannabinoid receptor 2; assay: Agonist activity at human CB2R expressed in CHO cell membranes after 90 mins by [35S]GTPgammaS assay; type: functional, Membrane
Summary of the method: (§5)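 In-house CHO membranes expressing hCB1 or hCB2 (10 µg) in 50 mM Tris-HCl, 3 mM MgCl2, 0.2 mM EDTA, 100 mM NaCl, 0.5% fatty-acid-free BSA, pH 7.4, with 10 μM GDP and 0.1 nM [35S]GTPγS. Incubated 90 min at 30 °C; antagonist pre-incubated 30 min. Nonspecific binding with 10 μM GTPγS; bound label by filtration and counting; ≥3 experiments in triplicate.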

[13] = molecular target: T4, Cannabinoid receptor 1; assay: Agonist activity at human CB1R expressed in CHO cell membranes after 90 mins by [35S]GTPgammaS assay; type: functional, Membrane; summary of the method: as §5
[14] = species: Homo sapiens; assay: Selectivity index, ratio of Ki for human CB1R expressed in CHO cell membranes to Ki for human CB2R expressed in CHO cell membranes; type: cell-based
[15] = test system: Mus musculus; assay: In vivo agonist activity at CB1R in BALB/c mouse assessed as reduction in spontaneous locomotion at 5 mg/kg, ip measured after 1 hr by rotarod test; type: functional, organism-based
Summary of the method: (§6)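 BALB/c mice given 5 mg/kg i.p. in DMSO (20 µL), tested 1 h later. Rectal temperature change from basal; catalepsy by bar test (4 cm bar, 120 s cut-off); locomotion by rotarod latency to fall at 4 rpm (120 s cut-off, 3 trials); analgesia by hot plate at 54-56 °C, first paw lick or shake. n = 5-20 per group.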

[16] = molecular target: T4, Cannabinoid receptor 1; assay: Antagonist activity at human CB1R expressed in CHO cell membranes preincubated for 30 mins followed by GTPgammaS addition and measured after 90 mins by [35S]GTPgammaS assay; type: functional, Membrane; summary of the method: as §5
[17] = test system: Mus musculus; assay: In vivo agonist activity at CB1R in BALB/c mouse assessed as induction of analgesia at 5 mg/kg, ip measured after 1 hr by hotplate test; type: functional, organism-based; summary of the method: as §6
[18] = test system: Mus musculus; assay: In vivo agonist activity at CB1R in BALB/c mouse assessed as reduction in body temperature at 5 mg/kg, ip measured after 1 hr by tetrad test; type: functional, organism-based; summary of the method: as §6
[19] = molecular target: T3, Cannabinoid receptor 2; assay: Inverse agonist activity at human CB2R expressed in CHO cell membranes after 90 mins by [35S]GTPgammaS assay; type: functional, Membrane; summary of the method: as §5
[20] = test system: Mus musculus; assay: In vivo agonist activity at CB1R in BALB/c mouse assessed as catalpesy-like behaviour by measuring increase in immobility time at 5 mg/kg, ip measured after 1 hr by bar test; type: functional, organism-based; summary of the method: as §6

T3 sequence (P34972 whole entry): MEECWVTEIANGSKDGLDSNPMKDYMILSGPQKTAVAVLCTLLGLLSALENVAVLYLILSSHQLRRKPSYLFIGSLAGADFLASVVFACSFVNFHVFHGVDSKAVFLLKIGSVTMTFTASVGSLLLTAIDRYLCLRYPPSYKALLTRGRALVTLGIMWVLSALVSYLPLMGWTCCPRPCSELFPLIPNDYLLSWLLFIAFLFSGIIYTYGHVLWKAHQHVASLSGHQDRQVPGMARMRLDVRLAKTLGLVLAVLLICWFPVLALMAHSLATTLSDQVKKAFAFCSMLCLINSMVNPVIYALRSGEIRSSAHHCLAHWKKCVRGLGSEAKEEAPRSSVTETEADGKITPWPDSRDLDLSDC
Cannabinoid receptor 2 (Mus musculus), sequence (P47936 whole entry): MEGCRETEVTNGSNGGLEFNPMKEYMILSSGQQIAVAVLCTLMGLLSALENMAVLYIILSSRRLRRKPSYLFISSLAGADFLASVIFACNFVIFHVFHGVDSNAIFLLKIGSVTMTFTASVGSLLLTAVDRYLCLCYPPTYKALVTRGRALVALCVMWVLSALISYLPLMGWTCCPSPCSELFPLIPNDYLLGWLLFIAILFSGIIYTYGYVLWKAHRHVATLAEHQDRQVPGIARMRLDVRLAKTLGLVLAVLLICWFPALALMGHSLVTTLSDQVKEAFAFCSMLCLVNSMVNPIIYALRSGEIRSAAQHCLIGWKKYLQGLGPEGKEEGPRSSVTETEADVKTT
T4 sequence (P21554 whole entry): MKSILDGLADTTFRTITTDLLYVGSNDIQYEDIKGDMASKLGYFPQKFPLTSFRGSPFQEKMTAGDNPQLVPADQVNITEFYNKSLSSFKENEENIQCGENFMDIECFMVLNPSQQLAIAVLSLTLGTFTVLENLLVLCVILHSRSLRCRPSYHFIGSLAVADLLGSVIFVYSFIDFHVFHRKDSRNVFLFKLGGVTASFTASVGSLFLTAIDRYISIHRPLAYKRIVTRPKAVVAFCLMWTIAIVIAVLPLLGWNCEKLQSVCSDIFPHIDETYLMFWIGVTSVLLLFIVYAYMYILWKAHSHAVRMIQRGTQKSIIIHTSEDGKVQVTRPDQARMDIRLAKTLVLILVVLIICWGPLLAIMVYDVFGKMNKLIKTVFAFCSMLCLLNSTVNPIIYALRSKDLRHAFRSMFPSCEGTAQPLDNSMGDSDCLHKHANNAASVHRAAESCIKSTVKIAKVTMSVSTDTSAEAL
Cannabinoid receptor 1 (Rattus norvegicus), sequence (P20272 whole entry, the tested form may be a part): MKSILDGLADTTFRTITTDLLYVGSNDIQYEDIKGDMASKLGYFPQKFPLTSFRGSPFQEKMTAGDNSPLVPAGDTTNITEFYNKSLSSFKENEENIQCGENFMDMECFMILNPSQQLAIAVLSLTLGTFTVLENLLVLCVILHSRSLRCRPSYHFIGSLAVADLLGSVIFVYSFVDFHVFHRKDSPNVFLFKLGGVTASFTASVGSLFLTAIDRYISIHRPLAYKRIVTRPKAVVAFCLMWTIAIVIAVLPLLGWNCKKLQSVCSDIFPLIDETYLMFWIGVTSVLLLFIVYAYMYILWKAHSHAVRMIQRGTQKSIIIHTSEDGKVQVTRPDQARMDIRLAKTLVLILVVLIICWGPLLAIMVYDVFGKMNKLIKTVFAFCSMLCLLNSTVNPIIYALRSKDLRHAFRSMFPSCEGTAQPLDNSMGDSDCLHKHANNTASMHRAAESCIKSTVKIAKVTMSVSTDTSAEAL

Structure (SMILES) | IC50 [1] [µM] | IC50 [2] [µM] | Ki [3] [µM] | Ki [4] [µM] | IC50 [5] [µM] | IC50 [6] [µM] | also measured
CO[C@@H]1O[C@H](CNC(=O)c2cc(Br)c(C)n(Cc3ccc(F)cc3)c2=O)[C@H](O)[C@H](O)[C@H]1O | > 10 | > 10 | > 10 | > 10 | > 10 | > 10 | 
CCCCC/C=C\C/C=C\C/C=C\C/C=C\CCCC(=O)NCCCl |  |  |  |  |  |  | Activity [7]: Active; Activity [8]: Active
CC(=O)N[C@@H]1[C@@H](O)[C@H](O)[C@@H](CO)O[C@H]1NC(=O)c1cc(Br)c(C)n(Cc2ccc(F)cc2)c1=O | > 10 | > 10 | > 10 | > 10 | > 10 | > 10 | 
CCCC(C)(C)c1ccc2c(c1)OC(C)(C)[C@@H]1CC=C(C)C[C@@H]21 |  |  |  |  |  |  | Activity [9]: Active; Activity [10]: Active; Activity [11]: Active
Cc1c(Cl)cc(C(=O)NC2CCCCCC2)c(=O)n1Cc1ccc(F)cc1 | > 10 | 5.9 | 0.0043 | 0.0037 | > 10 | > 10 | EC50 [12]: 0.0033 µM; EC50 [13]: 0.00112 µM; Ratio Ki [14]: 0.86
Cc1c(-c2ccccc2)cc(C(=O)NC2CCCCCC2)c(=O)n1Cc1ccc(F)cc1 | > 10 | 0.56 | 0.0057 | 0.176 | > 10 | > 10 | Activity [15]: inactive; EC50 [16]: 0.00036 µM; Activity [17]: inactive; Activity [18]: inactive; EC50 [19]: 0.017 µM; Activity [20]: inactive
Cc1nc(OCc2ccc(F)cc2)c(C(=O)NC2CCCCCC2)cc1-c1ccc(F)cc1 | > 10 | > 10 | 0.531 | 4.6 | > 10 | > 10 | 
